Data from paper PMC2755535 (Archives of toxicology, 2009).

Columns and labels:
[1] = Levels of N-EtFOSE and metabolites in liver and serum; assay type: in vivo, female Sprague-Dawley rats; conditions: for Liver: serum ratio: N-EtFOSE-treated female rats, mean; for %TD in Serum / %TD in Serum (× 10^-3): assuming serum volume of 4.86 mL/100 mg
Total GPx = Total GPx activity; assay type: in vivo, female Sprague-Dawley rats; conditions: Figure 6
Method in brief: (§1)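 Rats were dosed orally for 21 days (5 days/week) with test compound at 5.0 mg/kg/day in corn oil, with vehicle, or with a positive control. Liver and uterus homogenates were assayed in a coupled glutathione reductase/NADPH system, reading NADPH decrease at 340 nm. H2O2 was the substrate for GPx-1 and cumene hydroperoxide for total GPx. Results are milliunits/mg Lowry protein, analysed by ANOVA and Dunnett's test (p<0.05).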

total SOD = experiment: Total SOD activity in liver and uterus; assay type: in vivo, female Sprague-Dawley rats; conditions: Figure 4
[2] = tested on: copper zinc superoxide dismutase (CuZnSOD); experiment: CuZnSOD activity in liver and uterus; assay type: in vivo, female Sprague-Dawley rats; conditions: Figure 4
GPx-1 = GPx-1 activity; assay type: in vivo, female Sprague-Dawley rats; conditions: Figure 6
Method in brief: as §1

[3] = assay type: in vivo, female Sprague-Dawley rats; conditions: oral 21 days, N-EtFOSE 5.0 mg/kg or ciprofibrate 7.5 mg/kg/day
[4] = Histopathological evaluation of H&E stained liver and uterus sections; assay type: in vivo, female Sprague-Dawley rats
[5] = tested on: reduced to oxidized glutathione; experiment: Total and oxidized glutathione; assay type: in vivo, female Sprague-Dawley rats; conditions: data not shown
Method in brief: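 Female Sprague-Dawley rats were gavaged for 21 days (5 days/week) with test compound at 5.0 mg/kg in corn oil (n=9), vehicle (n=9), or a reference peroxisome proliferator at 7.5 mg/kg/day (n=8), then killed by CO2. Liver and uterus aliquots were homogenized immediately in 5% 5-sulfosalicylic acid. Total and oxidized glutathione were measured by enzymatic recycling, and the GSH:GSSG ratio was derived.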

[6] = tested on: peroxisomal acyl Co-A oxidase (AOX); experiment: Peroxisomal acyl Co-A oxidase activity in liver homogenates; assay type: in vivo, female Sprague-Dawley rats; conditions: for AOX activity in liver, change versus control (significance): Figure 3; for Increase of peroxisomal AOX activity in liver compared to control: oral 21 days, N-EtFOSE increase p = 0.35
[7] = tested on: Manganese superoxide dismutase (MnSOD); experiment: MnSOD activity in liver and uterus; assay type: in vivo, female Sprague-Dawley rats; conditions: Figure 4; for MnSOD activity in the liver, change versus control: ciprofibrate p = 0.07
Catalase = Catalase activity in liver and uterus; assay type: in vivo, female Sprague-Dawley rats; conditions: Figure 5
Method in brief: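 Female Sprague-Dawley rats were gavaged once daily, 5 days/week for 21 days, with test compound at 5.0 mg/kg in corn oil (2 mL/kg) or with vehicle. A positive control peroxisome proliferator was given at 7.5 mg/kg/day in water/methylcellulose. H2O2 was added to liver or uterus homogenate in potassium phosphate buffer (pH 7.8), and H2O2 loss at 240 nm was followed for 2 min. Results are milli-k units/mg Lowry protein, compared by ANOVA with Dunnett's test.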

[8] = tested on: Thiobarbituric acid reactive substances (TBARS); experiment: TBARS in whole liver homogenate; assay type: in vivo, female Sprague-Dawley rats; conditions: data not shown
Method in brief: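 Female Sprague-Dawley rats were gavaged once daily, 5 days/week for 21 days. Groups: test compound at 5.0 mg/kg in corn oil (2 mL/kg, n=9), corn-oil vehicle (n=9), or a reference peroxisome proliferator at 7.5 mg/kg/day in water/methylcellulose (n=8). Euthanasia was 3 days (1 day for the reference agent) after the last dose. TBARS were measured fluorometrically in whole liver homogenate.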

[9] = rat, in vivo; cited from earlier work
[10] = rat, in vivo; cited from earlier work; remark: listed apart in the source
[11] = sheep, in vivo; cited from earlier work
[12] = sheep; ref Vitayavirasuk and Bowen, 1999; cited from earlier work
[13] = human blood; ref Kärrman et al., 2006b; cited from earlier work
[14] = percentage of the total N-EtFOSE dose
[15] = percentage of the total N-EtFOSE dose, recovery adjusted

Row | SMILES | Liver: serum ratio [1] | %TD in Serum [1, 14] | %TD in Liver [1, 15] | Total GPx activity in the liver, change versus control (Total GPx) | Total GPx activity in the uterus, change versus control (Total GPx) | Total SOD activity in the liver, change versus control (total SOD) | Total SOD activity in the uterus, change versus control (total SOD) | CuZnSOD activity in the liver, change versus control [2] | CuZnSOD activity in the uterus, change versus control [2] | GPx-1 activity in the liver, change versus control (GPx-1) | GPx-1 activity in the uterus, change versus control (GPx-1) | Survival and clinical signs of toxicity [3] | Ratio of Organ Weight to Body Weight, Spleen ([3]; mean ± SD) | GSH:GSSG ratio in the liver [5] | GSH:GSSG ratio in the uterus [5] | AOX activity in liver, change versus control (significance) [6] | Increase of peroxisomal AOX activity in liver compared to control [6] | MnSOD activity in the liver, change versus control [7] | MnSOD activity in the uterus, change versus control [7] | %TD in Serum (× 10^-3) [1, 14] | also measured
1 | CCN(CC(=O)O)S(=O)(=O)C(F)(F)C(F)(F)C(F)(F)C(F)(F)C(F)(F)C(F)(F)C(F)(F)C(F)(F)F [N-EtFOSAA, N-ethyl perfluorooctanesulfonamidoacetate] | 1.3 | 0.38 ± 0.17 %TD | 0.43 ± 0.13 %TD | – | – | – | – | – | – | – | – | – | – | – | – | – | – | – | – | – | –
2 | CC(C)(Oc1ccc(C2CC2(Cl)Cl)cc1)C(=O)O (stereo not shown) [Ciprofibrate, reference compound] | – | – | – | significantly decreased | significantly decreased | not significant effect | did not significantly alter | not significant effect | increased | significantly decreased | decreased only in the liver | no clinical findings | 2.5 ± 0.2 % (× 10^-3) | Neither N-EtFOSE nor ciprofibrate had an effect | Neither N-EtFOSE nor ciprofibrate had an effect | significant increase | 300 fold | tended to be increased | significantly decreased | – | Organ weight, Kidney ([3]; mean ± SD): 1.69 ± 0.05 g; Organ weight, Liver ([3]; mean ± SD): 13 ± 0.97 g; Organ weight, Spleen ([3]; mean ± SD): 0.58 ± 0.04 g; Organ weight, Uterus ([3]; mean ± SD): 0.31 ± 0.06 g; Ratio of Organ Weight to Body Weight, Liver ([3]; mean ± SD): 5.9 ± 0.3 %; Histopathological evaluation of H&E stained liver and uterus slices ([4]; oral 21 days, data not shown): did not reveal pathological changes; Catalase activity in the liver, change versus control (Catalase): not significantly altered; Catalase activity in the uterus, change versus control (Catalase): did not alter; TBARS in the liver [8]: Neither N-EtFOSE nor ciprofibrate had an effect
3 | CCN(CCO)S(=O)(=O)C(F)(F)C(F)(F)C(F)(F)C(F)(F)C(F)(F)C(F)(F)C(F)(F)C(F)(F)F [N-EtFOSE, N-Ethyl perfluorooctanesulfonamidoethanol] | – | – | – | No significant change | significant decrease | significantly increased | significantly increased | significantly increased | significantly increased | No significant change | no effect | no clinical findings | 2.7 ± 0.2 % (× 10^-3) | Neither N-EtFOSE nor ciprofibrate had an effect | Neither N-EtFOSE nor ciprofibrate had an effect | did not reach statistical significance | 16 fold | significantly increased | only exception | 0.42 ± 0.20 (× 10^-3) (n=5) %TD (× 10^-3) | Uncorrected N-EtFOSE level in the liver ([1]; rat, in vivo): c Corrected N-EtFOSE levels in the liver are not reported because of the poor recovery rate (2.5±1%); uncorrected N-EtFOSE levels group were low, with 4.6 ± 4.7 ppb in N-EtFOSE-treated animals and 7.8 ± 1.3 ppb in control animals.; Ratio of Organ Weight to Body Weight, Kidney ([3]; mean ± SD): 6.8 ± 0.4%; Ratio of Organ Weight to Body Weight, Uterus ([3]; mean ± SD): 1.6 ± 0.3%; Histopathological evaluation of H&E stained liver and uterus slices ([4]; rat, in vivo, po): did not reveal pathological changes; Doses causing a reduced body weight gain in pregnant rats [9]: > 5 mg/kg body weight/day; Catalase activity in the liver, change versus control (Catalase): not significantly altered; Catalase activity in the uterus, change versus control (Catalase): significantly increased; TBARS in the liver [8]: Neither N-EtFOSE nor ciprofibrate had an effect
4 | O=S(=O)(O)C(F)(F)C(F)(F)C(F)(F)C(F)(F)C(F)(F)C(F)(F)C(F)(F)C(F)(F)F [PFOS, perfluorooctane sulfonic acid] | 2.3 | 3.86 ± 0.86 %TD | 6.23 ± 0.95 %TD | – | – | – | – | – | – | – | – | – | – | – | – | – | – | – | – | – | Share of the total N-EtFOSE dose in the serum and liver ([1]; serum plus liver): approximately 9.5±1.2%
5 | NS(=O)(=O)C(F)(F)C(F)(F)C(F)(F)C(F)(F)C(F)(F)C(F)(F)C(F)(F)C(F)(F)F [FOSA, perfluorooctanesulfonamide] | – | – | 0.29 ± 0.06 %TD | – | – | – | – | – | – | – | – | – | – | – | – | – | – | – | – | 25.3 ± 6.1 (× 10^-3) %TD (× 10^-3) | half-life [10]: approximately 100 hours; Kp at 3 days after the last dose ([1]; female, Sprague-Dawley, rat, in vivo): 10.1; elimination phase half-life [11]: 63.4 h; plasma-to-whole blood ratio [12]: 0.04; mean plasma-to-whole blood ratio [13]: 0.2
6 | O=S(=O)(NCCO)C(F)(F)C(F)(F)C(F)(F)C(F)(F)C(F)(F)C(F)(F)C(F)(F)C(F)(F)F [FOSE, perfluorooctanesulfonamidoethanol] | 6.4 | – | – | – | – | – | – | – | – | – | – | – | – | – | – | – | – | – | – | 0.07 ± 0.03 (× 10^-3) %TD (× 10^-3) | %TD in Liver (× 10^-3) [1, 15]: 0.58 ± 0.35 (× 10^-3) %TD (× 10^-3)
